This is an account of results in publication PMC5884014 (Neoplasia (New York, N.Y.), 2017).

Marks after values point to notes of the source that are not given here.

For one data set, the system named is LoVo. Put plainly: Cytotoxicity assay. The class given is cell-based, human. The note with it: 72 h.
Another data set has as its system RKO. Put plainly: Cytotoxicity assay. The note with it: 72 h. The class given is cell-based, human.
In another data set the test system is H3347. As to the kind of experiment: Cytotoxicity assay. Type of data set: cell-based, human. The note with it: H3347, 72 h.
The test system of another data set is Colo205. As to the kind of experiment: Cytotoxicity assay. Type of data set: cell-based, human.
For another data set, the system named is HCT116. Put plainly: Cytotoxicity assay. Type of data set: cell-based, human.
In another data set the test system is Caco-2. As to the kind of experiment: Cytotoxicity assay. The class given is cell-based. The note with it: Homo sapiens, Caco-2, 72 h.
Another data set deals with DLD-1. As to the kind of experiment: Cytotoxicity assay. The class given is cell-based, human.
Another data set deals with LS174T. Put plainly: Cytotoxicity assay. Type of data set: cell-based, human. The note with it: 72 h.
Data set [1] in a line: Toxicology examination: complete blood counts. Type of data set: in vivo. The note with it: ICR mice, 5-FU 50 mg/kg i.p., SL-1 30, oxaliplatin 7.5, cisplatin 7.5 mg/kg i.v.
The test system of a further data set is SW620. As to the kind of experiment: Cytotoxicity assay. Type of data set: cell-based, human.
A further data set concerns HT-29. Put plainly: Cytotoxicity assay. Type of data set: cell-based, human.
The next data set deals with FHC. Put plainly: Cytotoxicity assay. The class given is cell-based, human. The note with it: 72 h.
Data set [2] is described as follows: Toxicology examination: serum biochemistry. Type of data set: in vivo. The note with it: ICR mice, 5-FU 50 mg/kg i.p., SL-1 30, oxaliplatin 7.5, cisplatin 7.5 mg/kg i.v.
Data set [3] deals with RKO cells. As to the kind of experiment: Annexin V staining assay. Type of data set: cell-based, human.
Data set [4] concerns RKO cells. As to the kind of experiment: Comet and modified comet assays. The note with it: 24 h, SL-1 0.75 μM, 5-FU […], alone or combined. Type of data set: cell-based, human. The method, boiled down:
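RKO cells were exposed to the test compound and/or 5-FU for 24 h and then processed by comet assay. The read-out was tail moment, reported as means ± SD (n = 3) and compared by Student's t test. Synergy on tail moment was expressed as a combination index (CI).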

In data set [5] the test system is HexA-rev and HexB-rev fragments. Put plainly: Guanine-N7 alkylation, Maxam-Gilbert method. The class given is binding. The note with it: 3'-end-labeled DNA, 37°C, 2 h, pH 7.4. Put shortly: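 Sixty-four symmetrical hexanucleotide fragments (HexA-rev, HexB-rev) were 3′-end-labelled, gel-purified on polyacrylamide, and reacted with the test compound. Guanine-N7 alkylation sites were mapped by the Maxam-Gilbert method. A weighted consensus sequence logo was generated with Seq2Logo 3.4.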

The subject of another data set is RKO-E6. As to the kind of experiment: Cytotoxicity assay. Type of data set: cell-based, human. The note with it: RKO-E6 (p53-KO), 72 h.
Setting [6] is: FHC normal fetal colonic epithelial cells.

On to `O=c1[nH]cc(F)c(=O)[nH]1` [5-FU, 5-fluorouracil], for which 25.8 ± 0.74 µM corresponded to half-maximal inhibition with LoVo (Homo sapiens, LoVo) (IC50). Besides, the IC50 in the data set with RKO (Homo sapiens, RKO) came out at 6.15 ± 1.63 µM. It took 5.89 ± 0.5 µM to reach half-maximal inhibition in the data set with H3347 (Homo sapiens) (IC50). This molecule returned an IC50 in the data set on Colo205 (Homo sapiens, COLO 205, 72 h) of 6.8 ± 3.05 µM. The IC50 with HCT116 (Homo sapiens, HCT-116, 72 h) stood at 2880 ± 330 nM. This molecule gave a concentration for half-maximal inhibition (IC50) in the data set with Caco-2 above 50 µM. In the data set with DLD-1 (Homo sapiens, DLD-1, 72 h), this molecule came in with an IC50 of 16.9 ± 5.3 µM. The molecule further showed an IC50 in the data set on LS174T (Homo sapiens, LS174T) of 18.6 ± 0.26 µM. Besides, in data set [1] (2 days), the BASO was 0.01 ± 0.01 10^9/l, the EO is given as 0.06 ± 0.01* 10^9/l, the HCT is recorded as 27.94 ± 3.75 % and the HGB amounted to 10.58 ± 2.62 g/dL. Further, in data set [1] (2 days), the LYMPH was 4.22 ± 0.45 10^9/l, the MCH is 14.94 ± 3.04 pg, the MCHC stood at 27.50 ± 4.71 g/dL and the MCV is 57.06 ± 3.75 fL. In [1] (2 days), the MONO is recorded as 0.02 ± 0.01 10^9/l, the NEUT is given as 0.78 ± 0.40 10^9/l, the PLT is reported as 873.00 ± 141.40** 10^9/l and the RBC is 4.98 ± 1.72* 10^12/l. Moreover, the WBC in [1] (2 days) is 5.09 ± 0.23 10^9/l. Moreover, in data set [1] (14 days), the BASO is 0.01 ± 0.01 10^9/l, the EO is on record as 0.08 ± 0.01*** 10^9/l, the HCT was found to be 45.53 ± 1.61 % and the HGB was 13.08 ± 0.25 g/dL. Also, in data set [1] (14 days), the LYMPH is listed as 2.62 ± 0.94 10^9/l, the MCH turned out to be 16.25 ± 0.35 pg, the MCHC is 28.73 ± 0.48 g/dL and the MCV came out at 56.48 ± 1.73 fL. For the same molecule, in [1] (14 days), the MONO is recorded as 0.06 ± 0.10 10^9/l, the NEUT is 0.64 ± 0.17 10^9/l, the PLT is on record as 745.75 ± 116.31* 10^9/l and the RBC was 8.06 ± 0.24*** 10^12/l. Also, in [1] (14 days), the WBC is 3.40 ± 1.21 10^9/l. The IC50 in the data set with SW620 (Homo sapiens, SW-620, 72 h) was 18.5 ± 4.05 µM. Besides, in the data set with HT-29 (Homo sapiens, HT-29, 72 h), it took 2.27 ± 0.41 µM to reach half-maximal inhibition (IC50). Moreover, inhibition in the data set on FHC (Homo sapiens, FHC) was half-maximal at 21.9 ± 2.49 µM (IC50). Further, in [2] (2 days), the ALP is listed as 359.25 ± 72.22 U/l, the ALT is listed as 23.25 ± 4.97 U/l, the AST is reported as 63.50 ± 13.24 U/l and the BUN stood at 23.65 ± 1.50 mg/dL. Moreover, in [2] (2 days), the CRE stood at 0.23 ± 0.1 mg/dL and the GLU came out at 577.25 ± 36.55 mg/dL. Further, in data set [2] (14 days), the ALP amounted to 177.50 ± 119.69 U/l, the BUN was found to be 22.20 ± 3.42 mg/dL, the CRE came out at 0.25 ± 0.10 mg/dL and the GLU is 244.00 ± 86.63 mg/dL. In [2] (14 days), the GOT/AST came out at 53.00 ± 3.56 U/l and the GPT/ALT amounted to 46.50 ± 7.85 U/l. Also, the “mode of cell death” value with RKO cells [3] is listed as “mainly caused necrotic cell death”. The tail moment in the data set on RKO cells [4] was found to be 3.9 ± 0.4 μm.

Turning to `Cc1ccc(Nc2c3ccccc3nc3c(C)cccc23)cc1NC(=O)Nc1ccc(N(CCCl)CCCl)cc1` [BO-1051], the “consensus sequence / binding pattern of guanine-N7 alkylation” value in [5] is “no distinct binding sequence”.

Regarding `CN(C)CCNC(=O)c1cccc(NC(=O)Nc2ccc(N(CCCl)CCCl)cc2)c1.Cl` [BO-1055], in data set [5], the “consensus sequence / binding pattern of guanine-N7 alkylation” value is given as “no distinct binding sequence”.

Consider `N.N.[Cl][Pt][Cl]` [Cisplatin, cisplatin], for which the IC50 is 6.38 ± 2.18 µM with LoVo (LoVo (p53-WT)); 26.3 ± 3.28 µM in the data set on RKO (RKO (p53-WT)); 12.2 ± 0.64 µM in the data set on H3347; 11.1 ± 1.27 µM in the data set with Colo205 (Colo205 (p53-WT), 72 h); 3420 ± 360 nM with HCT116 (HCT116 (p53-WT), 72 h); 29.6 ± 6.42 µM with DLD-1 (DLD-1 (p53-MT), 72 h). Also, the IC50 in the data set with LS174T (LS174T (p53-WT)) worked out at 8.48 ± 2.74 µM; with RKO-E6 it was 24.8 ± 7.71 µM; with SW620 (SW620 (p53-MT), 72 h), 0.91 ± 0.27 µM; with HT-29 (HT-29 (p53-MT), 72 h) it was 5.99 ± 1.22 µM; with FHC (setting [6]) it was 21 ± 2.03 µM.

On to `CCc1c2c(nc3ccc(OC(=O)N4CCC(N5CCCCC5)CC4)cc13)-c1cc3c(c(=O)n1C2)COC(=O)[C@]3(O)CC` [Irinotecan, irinotecan], for which the IC50 was determined as 9.69 ± 1.68 µM in the data set on LoVo (Homo sapiens, LoVo); 2.63 ± 1.05 µM in the data set with RKO (Homo sapiens, RKO); 2.93 ± 0.68 µM in the data set on H3347 (Homo sapiens); 2.49 ± 0.48 µM in the data set with Colo205 (Homo sapiens, COLO 205, 72 h); 1380 ± 490 nM in the data set on HCT116 (Homo sapiens, HCT-116, 72 h); 21.3 ± 7.34 µM with Caco-2. Moreover, the IC50 was 1.72 ± 0.35 µM with DLD-1 (Homo sapiens, DLD-1, 72 h); 1.36 ± 0.33 µM with LS174T (Homo sapiens, LS174T); 0.32 ± 0.1 µM in the data set with SW620 (Homo sapiens, SW-620, 72 h); 4.19 ± 0.29 µM with HT-29 (Homo sapiens, HT-29, 72 h); above 100 µM with FHC (Homo sapiens, FHC).

Consider `O=C1[O][Pt]2([NH][C@@H]3CCCC[C@H]3[NH]2)[O]C1=O` [Oxaliplatin, oxaliplatin], for which the IC50 was found to be 1.65 ± 0.21 µM with LoVo (LoVo (p53-WT)); 0.62 ± 0.02 µM with RKO (RKO (p53-WT)); 2.55 ± 0.73 µM in the data set with H3347; 2.26 ± 0.78 µM in the data set with Colo205 (Colo205 (p53-WT), 72 h); 1780 ± 110 nM with HCT116 (HCT116 (p53-WT), 72 h); 1.62 ± 0.06 µM in the data set with DLD-1 (DLD-1 (p53-MT), 72 h). The IC50 was above 50 µM in the data set on LS174T (LS174T (p53-WT)); 10.3 ± 3.39 µM in the data set with RKO-E6; 7.62 ± 3.12 µM in the data set with SW620 (SW620 (p53-MT), 72 h); 1.92 ± 0.81 µM with HT-29 (HT-29 (p53-MT), 72 h); 19.7 ± 2.21 µM in the data set on FHC (setting [6]). Besides, the ALP in data set [2] (2 days) was determined as 498.33 ± 63.91 U/l; in [2] (14 days), 245.5 ± 35.07 U/l. In data set [2] (2 days), the ALT was 28.00 ± 1.73 U/l. In data set [2] (2 days), this molecule displayed an AST of 76.67 ± 16.47 U/l. Also, the values for the BUN in data set [2] (2 days) and in data set [2] (14 days) were 20.27 ± 3.32 mg/dL and 21.35 ± 5.07 mg/dL, respectively. Moreover, the CRE was found to be 0.27 ± 0.06 mg/dL in [2] (2 days) and 0.13 ± 0.05 mg/dL in data set [2] (14 days). Further, the GLU worked out at 153.67 ± 88.22 mg/dL in data set [2] (2 days) and 268.25 ± 61.43 mg/dL in data set [2] (14 days). For the same molecule, the GOT/AST in [2] (14 days) worked out at 47.25 ± 7.13 U/l. Also, the GPT/ALT in [2] (14 days) is 29.50 ± 5.74 U/l.

Broadly, the IC50 is the point on the concentration scale where inhibition reaches its midpoint.
